Data set [1] in a line: Inhibition of HCV NS3 protease. More on the design: species or system Hepacivirus hominis. The method, boiled down:
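Genotype 1b NS3-NS4A (0.5 nM) with 5 μM fluorogenic depsipeptide substrate anthranilyl-DDIVPAbu[C(O)-O]AMY(3-NO2)-TW-OH in 50 mM Tris-HCl pH 8.0, 0.25 M sodium citrate, 0.01% dodecyl maltoside, 1 mM TCEP, 5% DMSO; 60-70 min at 23 °C, stopped with 1 M MES pH 5.8; product fluorescence read; IC50 from percent inhibition by nonlinear fit.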

The next data set concerns Hepatitis C virus. The experiment in a line: Antiviral activity against HCV Con1 by cell based-luciferase reporter gene assay. It counts as functional, organism-based, Hepacivirus hominis. The method, boiled down:
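Bicistronic luciferase reporter replicon cells (Con1 genotype 1b NS2-NS5B) exposed to compound for 72 h; luciferase read with Bright-Glo substrate by luminescence. EC50 fitted by nonlinear regression.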
(In general: A reporter such as luciferase makes a cellular process visible.)

A short description of data set [2]: Volume of distribution at steady state in rat at 2 mg/kg, iv. In kind it is ADME, organism-based. Set-up: dose 2 mg/kg, route intravenous. As to conditions: in vivo, read-out: Vdss. The method, boiled down:
(§1)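 Male Sprague-Dawley rats (275-300 g), fasted overnight with 10% dextrose water access, given 2 mg/kg intravenously. Blood drawn via right carotid cannula at 5 min and 0.25-8 h; plasma pooled from three animals per time point, solid-phase extraction, LC-MS measurement; parameters from noncompartmental analysis.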

The nature of data set [3]: AUC (0 to infinity) in rat at 5 mg/kg, po. It counts as ADME, organism-based. Set-up: time infinity, dose 5 mg/kg, route oral. As to conditions: plasma. The method, boiled down:
(§2)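 Male Sprague-Dawley rats (275-300 g), fasted overnight with 10% dextrose in water; single oral gavage 5 mg/kg in 0.5% Methocel/0.3% Tween-80 (10 mL/kg). Carotid cannula sampling at 0-8 h; plasma pooled from three rats per time point, solid-phase extracted, LC-MS quantified; noncompartmental analysis. F derived using the 2 mg/kg iv arm.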

Data set [4] in a line: Half life in rat at 2 mg/kg, iv. It counts as ADME, organism-based. Set-up: dose 2 mg/kg, route intravenous. As to conditions: in vivo. Summed up:
as §1

Data set [5] can be described thus: Cmax in rat at 5 mg/kg, po. In kind it is ADME, organism-based. The note with it: in vivo. Set-up: dose 5 mg/kg, route oral. The method, boiled down: as §2
Data set [6] is described as follows: Oral bioavailability in rat at 5 mg/kg. The note with it: in vivo. In kind it is ADME, organism-based. Summed up: as §2
Data set [7] in a line: Clearance in rat at 2 mg/kg, iv. In kind it is ADME, organism-based. Set-up: dose 2 mg/kg, route intravenous. As to conditions: in vivo. Summed up:
as §1

By IC50 is commonly meant the concentration needed to halve the response being measured. The EC50 is the concentration giving half of the maximal effect. Turning to `C=C[C@@H]1C[C@]1(NC(=O)[C@@H]1C[C@@H](Oc2cc(-c3csc(NC(=O)CC)n3)nc3c(F)c(OC)ccc23)CN1C(=O)[C@@H](NC(=O)OC1CCCC1)C(C)(C)C)C(=O)O`, in data set [1], the half-inhibitory concentration (IC50) came out at 7 nM. Further, the EC50 with Hepatitis C virus was 36 nM.

For the molecule `C=C[C@@H]1C[C@]1(NC(=O)[C@@H]1C[C@@H](Oc2cc(-c3csc(NC(=O)OC(C)C)n3)nc3c(Br)c(OC)ccc23)CN1C(=O)[C@@H](NC(=O)OC1CCCC1)C(C)(C)C)C(=O)O`, the IC50 in data set [1] came out at 6 nM. The molecule also registered a concentration giving a half-maximal response (EC50) in the data set on Hepatitis C virus of 6 nM.

With `C=C[C@@H]1C[C@]1(NC(=O)[C@@H]1C[C@@H](Oc2cc(-c3ccccc3)nc3cc(OC)ccc23)CN1C(=O)[C@@H](NC(=O)OC1CCCC1)C(C)(C)C)C(=O)O`, the IC50 in data set [1] was 14 nM. This molecule displayed a 50% effective concentration (EC50) in the data set with Hepatitis C virus of 550 nM.

With `C=C[C@@H]1C[C@]1(NC(=O)[C@@H]1C[C@@H](Oc2cc(-c3csc(NC(C)C)n3)nc3c(C)c(OC)ccc23)CN1C(=O)[C@@H](NC(=O)OC1CCCC1)C(C)(C)C)C(=O)O`, the IC50 in data set [1] was determined as 15 nM. Also, the concentration giving a half-maximal response (EC50) with Hepatitis C virus came to 40 nM.

In data set [1], `C=C[C@@H]1C[C@]1(NC(=O)[C@@H]1C[C@@H](Oc2cc(-c3csc(NC(=O)C(C)C)n3)nc3c(Br)c(OC)ccc23)CN1C(=O)[C@@H](NC(=O)OC1CCCC1)C(C)(C)C)C(=O)O` [FALDAPREVIR] had an IC50 of 3 nM. Besides, the EC50 in the data set on Hepatitis C virus is 3 nM.

As usually defined, the AUC(0-inf) is total exposure, with the tail of the curve extrapolated. Usually half-life stands for the time needed for the level to fall by half in the phase considered. By Cmax is commonly meant the maximum level reached in the sampled fluid or tissue. As usually defined, the bioavailability is the share of a dose that reaches the circulation, judged against a reference dose that is usually intravenous. A low value points to poor availability. In general, clearance refers to the volume of plasma or blood freed of the substance per unit of time. Regarding `C=C[C@@H]1C[C@]1(NC(=O)[C@@H]1C[C@@H](Oc2cc(-c3csc(NC(=O)CC(C)(C)C)n3)nc3cc(OC)ccc23)CN1C(=O)[C@@H](NC(=O)OC1CCCC1)C(C)(C)C)C(=O)O`, the Vd in data set [2] worked out at 0.83 L/kg. Besides, inhibition in data set [1] was half-maximal at 17 nM (IC50). The molecule also returned a 50% effective concentration (EC50) in the data set with Hepatitis C virus of 68 nM. Also, the area under the curve AUC(0-inf) in data set [3] worked out at 2.8 µM·h. The half-life in data set [4] is 1.2 h. The same molecule registered a Cmax in data set [5] of 1100 nM. Besides, the bioavailability in data set [6] worked out at 39%. In data set [7], this molecule came in with a clearance of 14 mL/min/kg.

The molecule `C=C[C@@H]1C[C@]1(NC(=O)[C@@H]1C[C@@H](Oc2cc(-c3csc(NC(=O)CC)n3)nc3c(Cl)c(OC)ccc23)CN1C(=O)[C@@H](NC(=O)OC1CCCC1)C(C)(C)C)C(=O)O` displayed a 50% inhibitory concentration (IC50) in data set [1] of 7 nM. In the data set on Hepatitis C virus, this molecule returned a concentration for a half-maximal effect (EC50) of 11 nM.

As to `C=C[C@@H]1C[C@]1(NC(=O)[C@@H]1C[C@@H](Oc2cc(-c3csc(NC(C)C)n3)nc3cc(OC)ccc23)CN1C(=O)[C@@H](NC(=O)OC1CCC1)C(C)(C)C)C(=O)O`, in data set [1], the IC50 turned out to be 12 nM. Also, the EC50 with Hepatitis C virus was determined as 110 nM.

The molecule `C=C[C@@H]1C[C@]1(NC(=O)[C@@H]1C[C@@H](Oc2cc(-c3csc(NC(C)=O)n3)nc3c(C)c(OC)ccc23)CN1C(=O)[C@@H](NC(=O)OC1CCCC1)C(C)(C)C)C(=O)O` showed a concentration for half-maximal inhibition (IC50) in data set [1] of 8 nM. For the same molecule, the 50% effective concentration (EC50) in the data set on Hepatitis C virus came to 19 nM.

`C=C[C@@H]1C[C@]1(NC(=O)[C@@H]1C[C@@H](Oc2cc(-c3csc(NC(=O)CC)n3)nc3c(C)c(OC)ccc23)CN1C(=O)[C@@H](NC(=O)OC1CCCC1)C(C)(C)C)C(=O)O`: the Vd in data set [2] is 1.8 L/kg. For the same molecule, in data set [1], the midpoint of inhibition, the IC50, lay at 10 nM. This molecule showed an EC50 in the data set with Hepatitis C virus of 17 nM. The molecule also came in with an AUC(0-inf) in data set [3] of 3.5 µM·h. In data set [4], the half-life is 1.7 h. The same molecule returned a Cmax in data set [5] of 820 nM. This molecule also registered a bioavailability in data set [6] of 56%. Moreover, in data set [7], the clearance was 15 mL/min/kg.

In data set [1], `C=C[C@@H]1C[C@]1(NC(=O)[C@@H]1C[C@@H](Oc2cc(-c3csc(NC(C)=O)n3)nc3cc(OC)ccc23)CN1C(=O)[C@@H](NC(=O)OC1CCCC1)C(C)(C)C)C(=O)O` had a half-inhibitory concentration (IC50) of 5 nM. In the data set on Hepatitis C virus, this molecule registered a half-maximal effective concentration (EC50) of 34 nM.

The molecule `COc1ccc2c(O[C@@H]3C[C@H]4C(=O)N[C@]5(C(=O)O)C[C@H]5/C=C\CCCCC[C@H](NC(=O)OC5CCCC5)C(=O)N4C3)cc(-c3csc(NC(C)C)n3)nc2c1` [CILUPREVIR] yielded an IC50 in data set [1] of 3 nM. For the same molecule, the EC50 in the data set with Hepatitis C virus was determined as 2 nM.

Regarding `C=C[C@@H]1C[C@]1(NC(=O)[C@@H]1C[C@@H](Oc2cc(-c3csc(NC(C)C)n3)nc3cc(OC)ccc23)CN1C(=O)[C@@H](NC(=O)OC(C)(C)C)C(C)(C)C)C(=O)O`, it took 43 nM to reach half-maximal inhibition in data set [1] (IC50).

Turning to `C=C[C@@H]1C[C@]1(NC(=O)[C@@H]1C[C@@H](Oc2cc(-c3csc(NC(C)C)n3)nc3cc(OC)ccc23)CN1C(=O)[C@@H](O)C(C)(C)C)C(=O)O`, in data set [1], inhibition was half-maximal at 320 nM (IC50).

`C=C[C@@H]1C[C@]1(NC(=O)[C@@H]1C[C@@H](Oc2cc(-c3csc(NC(=O)CC)n3)nc3c(Br)c(OC)ccc23)CN1C(=O)[C@@H](NC(=O)OC1CCCC1)C(C)(C)C)C(=O)O`: in data set [1], the midpoint of inhibition, the IC50, lay at 7 nM. Further, it took 5 nM to reach a half-maximal effect with Hepatitis C virus (EC50).

`C=C[C@@H]1C[C@]1(NC(=O)[C@@H]1C[C@@H](Oc2cc(-c3csc(NC(=O)OC)n3)nc3c(Br)c(OC)ccc23)CN1C(=O)[C@@H](NC(=O)OC1CCCC1)C(C)(C)C)C(=O)O` gave an IC50 in data set [1] of 6 nM. Besides, the 50% effective concentration (EC50) in the data set with Hepatitis C virus amounted to 3 nM.

Take `C=C[C@@H]1C[C@]1(NC(=O)[C@@H]1C[C@@H](Oc2cc(-c3csc(NC(C)C)n3)nc3cc(OC)ccc23)CN1C(=O)[C@@H](NC(=O)OC1CCCCC1)C(C)(C)C)C(=O)O`: the half-maximal inhibitory concentration (IC50) in data set [1] is 18 nM. This molecule also came in with a concentration giving a half-maximal response (EC50) with Hepatitis C virus of 90 nM.

`C=C[C@@H]1C[C@]1(NC(=O)[C@@H]1C[C@@H](Oc2cc(-c3csc(NC(C)C)n3)nc3cc(OC)ccc23)CN1C(=O)[C@@H](NC(=O)OC1CCCC1)C(C)(C)C)C(=O)O`: in data set [2], the Vd was 3.7 L/kg. Also, in data set [1], the half-inhibitory concentration (IC50) is 14 nM. The same molecule returned an EC50 in the data set on Hepatitis C virus of 45 nM. The total exposure AUC(0-inf) in data set [3] worked out at 2.4 µM·h. In data set [4], this molecule showed a half-life of 2.6 h. The same molecule registered a Cmax in data set [5] of 790 nM. For the same molecule, in data set [6], the bioavailability amounted to 54%. In data set [7], this molecule registered a clearance of 24 mL/min/kg.

Values taken from ChEMBL document CHEMBL1240512, “Discovery of a potent and selective noncovalent linear inhibitor of the hepatitis C virus NS3 protease (BI 201335)” (J Med Chem, 2010).
